Measurements: article PMC3726261 (Cancer, 2012)

Tests used:
[1] = Pharmacokinetics: plasma R-150033 by LC-MS/MS after oral efatutazone; assay type: in vivo, human; conditions: 0.10 to 1.15 mg twice daily; single and multiple doses
Method in brief: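 Adults with advanced solid malignancies took oral doses twice daily in 21-day cycles, in cohorts of 3 to 6 at 0.10–1.15 mg. Plasma was sampled at baseline and 0.5, 1, 2, 3, 4, 6 and 8–10 h after the first dose on day 1 of cycles 1 and 2. Active metabolite R-150033 was measured by validated LC-MS/MS. AUC, Cmax and Tmax were derived; accumulation was AUC0-tau/AUC0–12, and steady state was judged from trough levels.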

[2] = system: recurrent metastatic liposarcoma; conditions: patients with recurrent metastatic liposarcoma; cited from earlier work
[3] = system: prostate-specific antigen levels; conditions: small percentage of prostate cancer patients; cited from earlier work

SMILES: Cc1cc(Oc2ccc3nc(COc4ccc(CC5SC(=O)NC5=O)cc4)n(C)c3c2)cc(C)c1N (stereo not drawn) [R-150033]
- Dose proportionality of exposure (AUC and Cmax) [1]: dose proportional

SMILES: CCc1ccc(CCOc2ccc(CC3SC(=O)NC3=O)cc2)nc1 (stereo not drawn) [pioglitazone]
- Disease stabilization [2]: prolonged disease stabilization

SMILES: CN(CCOc1ccc(CC2SC(=O)NC2=O)cc1)c1ccccn1 (stereo not drawn) [rosiglitazone]
- Effect on prostate-specific antigen levels [3]: either decreased or prolonged the stabilization of prostate-specific antigen levels
